Measured values: ChEMBL document CHEMBL4831495, “Discovery of novel BCR-ABL PROTACs based on the cereblon E3 ligase design, synthesis, and biological evaluation” (Eur J Med Chem, 2021)
Calls of active or inactive are those of the source. No cut-off for these calls is given here.

Experiments:
[1] = system: K562; experiment: Antiproliferative activity against human K562 cells assessed as cell growth inhibition measured after 48 hrs by CCK8 assay; type: functional, cell-based; settings: K562, 48 h
Method in brief: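 Cells were seeded at 3000-20,000 per well and given 3-fold serial dilutions of compound in medium. After 2 days at 37 °C in 5% CO2, CCK-8 reagent was added for 2-4 h and absorbance was read at 450 nm.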

[2] = target: T1, Protein cereblon/Tyrosine-protein kinase ABL1/Breakpoint cluster region protein (Homo sapiens, UniProt P00519+P11274+Q96SW2); experiment: PROTAC activity at CRBN/Bcr-Abl in human K562 cells assessed as degrading activity by Western blotting analysis; type: cell-based
Target sequence in this assay (P00519 whole entry): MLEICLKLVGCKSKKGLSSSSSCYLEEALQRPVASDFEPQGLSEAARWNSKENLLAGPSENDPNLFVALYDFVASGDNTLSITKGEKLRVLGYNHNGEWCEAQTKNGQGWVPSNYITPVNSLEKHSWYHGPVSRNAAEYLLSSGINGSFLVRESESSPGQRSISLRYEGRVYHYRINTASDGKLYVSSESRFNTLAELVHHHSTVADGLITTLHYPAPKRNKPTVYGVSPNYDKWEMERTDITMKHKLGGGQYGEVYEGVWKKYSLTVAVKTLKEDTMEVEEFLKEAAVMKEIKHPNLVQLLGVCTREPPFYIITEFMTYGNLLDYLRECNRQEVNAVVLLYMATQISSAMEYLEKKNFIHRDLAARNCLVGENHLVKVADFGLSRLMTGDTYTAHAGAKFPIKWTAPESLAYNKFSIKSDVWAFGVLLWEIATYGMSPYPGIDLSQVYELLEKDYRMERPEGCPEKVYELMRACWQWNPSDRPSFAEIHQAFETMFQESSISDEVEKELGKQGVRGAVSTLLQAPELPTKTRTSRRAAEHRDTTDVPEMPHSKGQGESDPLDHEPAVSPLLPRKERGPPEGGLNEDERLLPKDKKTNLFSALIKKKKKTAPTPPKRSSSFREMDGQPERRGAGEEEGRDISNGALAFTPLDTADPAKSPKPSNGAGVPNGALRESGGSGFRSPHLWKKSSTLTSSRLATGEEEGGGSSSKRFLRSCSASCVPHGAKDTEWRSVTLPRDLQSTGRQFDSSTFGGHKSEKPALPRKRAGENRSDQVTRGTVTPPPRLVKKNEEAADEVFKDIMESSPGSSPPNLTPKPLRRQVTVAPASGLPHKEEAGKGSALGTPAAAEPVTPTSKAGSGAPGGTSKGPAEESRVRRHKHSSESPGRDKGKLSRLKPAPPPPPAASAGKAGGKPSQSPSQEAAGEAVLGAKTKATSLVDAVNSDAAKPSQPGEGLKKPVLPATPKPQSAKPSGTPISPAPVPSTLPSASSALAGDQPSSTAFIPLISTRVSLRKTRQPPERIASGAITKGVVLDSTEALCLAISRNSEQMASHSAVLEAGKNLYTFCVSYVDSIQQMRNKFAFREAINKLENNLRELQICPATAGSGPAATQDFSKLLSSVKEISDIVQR
Target sequence in this assay (P11274 whole entry): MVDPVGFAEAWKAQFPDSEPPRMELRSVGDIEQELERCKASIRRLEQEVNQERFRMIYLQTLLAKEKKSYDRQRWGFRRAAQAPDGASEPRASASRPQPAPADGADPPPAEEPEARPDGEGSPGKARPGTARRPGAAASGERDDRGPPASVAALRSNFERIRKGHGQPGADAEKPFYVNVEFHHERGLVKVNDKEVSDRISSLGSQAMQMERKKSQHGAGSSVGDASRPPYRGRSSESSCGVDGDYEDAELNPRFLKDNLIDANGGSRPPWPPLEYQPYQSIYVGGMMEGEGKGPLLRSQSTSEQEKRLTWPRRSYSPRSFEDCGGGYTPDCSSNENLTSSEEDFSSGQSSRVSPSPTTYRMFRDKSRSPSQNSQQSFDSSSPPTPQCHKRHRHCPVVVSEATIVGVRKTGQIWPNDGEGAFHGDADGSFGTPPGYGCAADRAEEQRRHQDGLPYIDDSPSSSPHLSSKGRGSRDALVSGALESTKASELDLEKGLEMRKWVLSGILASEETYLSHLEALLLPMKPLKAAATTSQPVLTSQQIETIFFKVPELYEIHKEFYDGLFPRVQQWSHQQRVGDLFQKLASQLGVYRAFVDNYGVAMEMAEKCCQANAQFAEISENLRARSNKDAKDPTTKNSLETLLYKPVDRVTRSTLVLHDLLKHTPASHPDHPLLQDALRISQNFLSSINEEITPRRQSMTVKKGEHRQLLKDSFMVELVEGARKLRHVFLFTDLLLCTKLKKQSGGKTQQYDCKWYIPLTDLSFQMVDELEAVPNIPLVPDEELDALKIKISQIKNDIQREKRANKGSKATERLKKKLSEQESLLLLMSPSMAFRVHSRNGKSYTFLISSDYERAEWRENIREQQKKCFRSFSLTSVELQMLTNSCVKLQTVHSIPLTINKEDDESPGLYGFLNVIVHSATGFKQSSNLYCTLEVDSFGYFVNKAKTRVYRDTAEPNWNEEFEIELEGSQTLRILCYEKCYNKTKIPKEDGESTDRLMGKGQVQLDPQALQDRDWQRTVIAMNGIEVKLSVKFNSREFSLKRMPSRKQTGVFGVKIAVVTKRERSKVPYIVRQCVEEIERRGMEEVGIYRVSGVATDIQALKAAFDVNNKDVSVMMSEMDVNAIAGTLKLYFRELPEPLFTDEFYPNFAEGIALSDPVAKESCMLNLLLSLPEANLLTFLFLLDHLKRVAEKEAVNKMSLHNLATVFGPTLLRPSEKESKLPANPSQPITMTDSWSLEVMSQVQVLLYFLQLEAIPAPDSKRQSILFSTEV
Target sequence in this assay (Q96SW2 whole entry): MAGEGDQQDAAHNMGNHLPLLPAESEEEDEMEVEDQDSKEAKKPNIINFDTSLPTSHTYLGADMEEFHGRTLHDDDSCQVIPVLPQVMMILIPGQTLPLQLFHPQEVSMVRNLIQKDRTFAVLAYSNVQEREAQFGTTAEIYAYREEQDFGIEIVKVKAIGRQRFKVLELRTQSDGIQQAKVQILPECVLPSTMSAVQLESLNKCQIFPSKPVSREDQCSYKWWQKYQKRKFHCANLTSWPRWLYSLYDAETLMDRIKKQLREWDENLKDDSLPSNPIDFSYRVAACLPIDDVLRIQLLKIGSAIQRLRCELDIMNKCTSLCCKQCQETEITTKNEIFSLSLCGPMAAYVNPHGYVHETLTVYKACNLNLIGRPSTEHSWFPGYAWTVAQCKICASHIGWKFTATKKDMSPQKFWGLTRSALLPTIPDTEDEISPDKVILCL

[3] = Half life in Wistar rat at 2 mg/kg, iv by LC-MS/MS analysis; type: ADME, organism-based; settings: in vivo
Method in brief: (§1)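 Single intravenous dose of 2 mg/kg into the femoral vein of female Wistar rats, given as a solution in NMP/PEG200 (1:9, v/v). Plasma was collected by sublingual vein bleeding at 0.083, 0.25, 0.5, 1, 2, 4, 6, 8, 12 and 24 h from one group of rats (n = 3). Samples were extracted and quantified by LC-MS/MS, LOQ 2.5 ng/mL.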

[4] = Tmax in Wistar rat at 2 mg/kg, iv by LC-MS/MS analysis; type: ADME, organism-based; settings: in vivo; method in brief: as §1
[5] = Cmax in Wistar rat at 2 mg/kg, iv by LC-MS/MS analysis; type: ADME, organism-based; design: route intravenous, dose 2 mg/kg; settings: in vivo; method in brief: as §1
[6] = AUC (0 to t) in Wistar rat at 2 mg/kg, iv by LC-MS/MS analysis; type: ADME, organism-based; design: dose 2 mg/kg; settings: in vivo; method in brief: as §1
[7] = MRT (0 to t) in Wistar rat at 2 mg/kg, iv by LC-MS/MS analysis; type: ADME, organism-based; settings: in vivo; method in brief: as §1
[8] = Apparent volume of distribution during steady state in Wistar rat at 2 mg/kg, iv by LC-MS/MS analysis; type: ADME, organism-based; settings: in vivo, read-out: Vdss; method in brief: as §1
[9] = Apparent volume of distribution during terminal state in Wistar rat at 2 mg/kg, iv by LC-MS/MS analysis; type: ADME, organism-based; settings: in vivo, read-out: Vz; method in brief: as §1
[10] = Clearance in Wistar rat at 2 mg/kg, iv by LC-MS/MS analysis; type: ADME, organism-based; settings: in vivo; method in brief: as §1
[11] = target: T1, Protein cereblon/Tyrosine-protein kinase ABL1/Breakpoint cluster region protein; experiment: PROTAC activity at CRBN/Bcr-Abl in human K562 cells assessed as reduction in STAT5 level after 16 hrs by Western blotting analysis; type: cell-based
Method in brief: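 K562 cells were plated at 3 × 10^5 cells/mL and treated with graded concentrations for 16 h. Lysates in 1× SDS buffer with protease inhibitors were quantified by Bradford assay. Western blots were probed with antibodies against Stat5, phospho-Stat5 (Tyr694) and […], among others.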
Target sequence in this assay (P00519 whole entry, looked up): as the sequence (P00519 whole entry) above
Target sequence in this assay (P11274 whole entry, looked up): as the sequence (P11274 whole entry) above
Target sequence in this assay (Q96SW2 whole entry, looked up): as the sequence (Q96SW2 whole entry) above

[12] = target: T1, Protein cereblon/Tyrosine-protein kinase ABL1/Breakpoint cluster region protein; experiment: PROTAC activity at CRBN/Bcr-Abl in human K562 cells assessed as reduction in CRLK level after 16 hrs by Western blotting analysis; type: cell-based
Target sequence in this assay (P00519 whole entry, looked up): as the sequence (P00519 whole entry) above
Target sequence in this assay (P11274 whole entry, looked up): as the sequence (P11274 whole entry) above
Target sequence in this assay (Q96SW2 whole entry, looked up): as the sequence (Q96SW2 whole entry) above

[13] = target: T1, Protein cereblon/Tyrosine-protein kinase ABL1/Breakpoint cluster region protein; experiment: PROTAC activity at CRBN/Bcr-Abl in human K562 cells assessed as reduction in Bcr-Abl level at 30 nM by Western blotting analysis; type: cell-based; settings: time 0-24 hrs
Target sequence in this assay (P00519 whole entry, looked up): as the sequence (P00519 whole entry) above
Target sequence in this assay (P11274 whole entry, looked up): as the sequence (P11274 whole entry) above
Target sequence in this assay (Q96SW2 whole entry, looked up): as the sequence (Q96SW2 whole entry) above

[14] = target: T1, Protein cereblon/Tyrosine-protein kinase ABL1/Breakpoint cluster region protein; experiment: PROTAC activity at CRBN/Bcr-Abl in human K562 cells assessed as reduction in Bcr-Abl level at 30 nM preincubated with proteasome inhibitor MG132 for 2 hrs and measured after 8 hrs by Western blotting analysis; type: cell-based
Method in brief: (§2)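 K562 cells were pretreated for 2 h with MG132 ([…] as printed) or MLN4924 ([…] as printed), then exposed to degrader at 30 nM for 8 h. Cells were lysed in 1× SDS buffer with protease inhibitors, and protein was quantified by Bradford assay. BCR-ABL and c-ABL were detected by Western blot.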
Target sequence in this assay (P00519 whole entry, looked up): as the sequence (P00519 whole entry) above
Target sequence in this assay (P11274 whole entry, looked up): as the sequence (P11274 whole entry) above
Target sequence in this assay (Q96SW2 whole entry, looked up): as the sequence (Q96SW2 whole entry) above

[15] = target: T1, Protein cereblon/Tyrosine-protein kinase ABL1/Breakpoint cluster region protein; experiment: PROTAC activity at CRBN/Bcr-Abl in human K562 cells assessed as reduction in C-Abl level at 30 nM preincubated with proteasome inhibitor MG132 for 2 hrs and measured after 8 hrs by Western blotting analysis; type: cell-based; method in brief: as §2
Target sequence in this assay (P00519 whole entry, looked up): as the sequence (P00519 whole entry) above
Target sequence in this assay (P11274 whole entry, looked up): as the sequence (P11274 whole entry) above
Target sequence in this assay (Q96SW2 whole entry, looked up): as the sequence (Q96SW2 whole entry) above

[16] = target: T1, Protein cereblon/Tyrosine-protein kinase ABL1/Breakpoint cluster region protein; experiment: PROTAC activity at CRBN/Bcr-Abl in human K562 cells assessed as reduction in Bcr-Abl level at 30 nM preincubated with NEDD8 inhibitor MLN4924 for 2 hrs and measured after 8 hrs by Western blotting analysis; type: cell-based; method in brief: as §2
Target sequence in this assay (P00519 whole entry, looked up): as the sequence (P00519 whole entry) above
Target sequence in this assay (P11274 whole entry, looked up): as the sequence (P11274 whole entry) above
Target sequence in this assay (Q96SW2 whole entry, looked up): as the sequence (Q96SW2 whole entry) above

[17] = target: T1, Protein cereblon/Tyrosine-protein kinase ABL1/Breakpoint cluster region protein; experiment: PROTAC activity at CRBN/Bcr-Abl in human K562 cells assessed as reduction in C-Abl level at 30 nM preincubated with NEDD8 inhibitor MLN4924 for 2 hrs and measured after 8 hrs by Western blotting analysis; type: cell-based; method in brief: as §2
[18] = system: Protein cereblon/Tyrosine-protein kinase ABL1/Breakpoint cluster region protein (Homo sapiens), P00519+P11274+Q96SW2 [E255V]; experiment: PROTAC activity at CRBN/BCR-ABL E255V mutant in human K562 cells assessed as degradation by Western blot analysis relative to control; type: cell-based
Method in brief: (§3)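 Cells plated at 3 × 10^5 cells/mL and exposed to compounds at the indicated concentrations and times. Cells were then harvested, washed in cold PBS and lysed in 1× SDS buffer with protease inhibitor cocktail. Protein was quantified by detergent-compatible Bradford assay, and BCR-ABL was detected by Western blot with a c-ABL antibody.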

[19] = system: Protein cereblon/Tyrosine-protein kinase ABL1/Breakpoint cluster region protein (Homo sapiens), P00519+P11274+Q96SW2 [V299L]; experiment: PROTAC activity at CRBN/BCR-ABL V299L mutant in human K562 cells assessed as degradation by Western blot analysis relative to control; type: cell-based; method in brief: as §3
[20] = system: Protein cereblon/Tyrosine-protein kinase ABL1/Breakpoint cluster region protein (Homo sapiens), P00519+P11274+Q96SW2 [F317L]; experiment: PROTAC activity at CRBN/BCR-ABL F317L mutant in human K562 cells assessed as degradation by Western blot analysis relative to control; type: cell-based; method in brief: as §3
[21] = system: K562; experiment: Antitumor activity against human K562 cells xenografted in NOD-SCID mouse assessed as tumor growth inhibition at 1 mg/kg, ip administered daily 10 days; type: functional; settings: 240 h, time 10 day, read-out: TGI
Method in brief: (§4)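 Mice carried K562-Luc xenografts, with 2 × 10^6 cells inoculated per mouse. Dosing began at a mean tumor volume of about 200 mm3. Drug in DMSO/PEG 400/40% hydroxypropyl-(1:3:6, vol/vol) was given ip once daily for 10 consecutive days at 1, 3 or 10 mg/kg. Calipers were used 2-3 times weekly, with V = L × W²/2, and TGI was calculated at day 10.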

[22] = system: K562; experiment: Antitumor activity against human K562 cells xenografted in NOD-SCID mouse assessed as tumor growth inhibition at 3 mg/kg, ip administered daily 10 days; type: functional; settings: 240 h, time 10 day, read-out: TGI; method in brief: as §4
[23] = system: K562; experiment: Antitumor activity against human K562 cells xenografted in NOD-SCID mouse assessed as tumor growth inhibition at 10 mg/kg, ip administered daily 10 days; type: functional; settings: 240 h, time 10 day, read-out: TGI; method in brief: as §4
[24] = Toxicity in NOD-SCID mouse xenografted with human K562 cells assessed as reduction in body weight at 100 mg/kg, ip measured on day 10; type: organism-based; settings: in vivo
[25] = target: Protein cereblon/Proto-oncogene tyrosine-protein kinase Src (Homo sapiens) (UniProt P12931+Q96SW2); experiment: PROTAC activity at CRBN/Src in human K562 cells assessed as Src degrading activity by Western blotting analysis; type: cell-based
Protein cereblon/Proto-oncogene tyrosine-protein kinase Src (Homo sapiens), sequence (P12931 whole entry, looked up): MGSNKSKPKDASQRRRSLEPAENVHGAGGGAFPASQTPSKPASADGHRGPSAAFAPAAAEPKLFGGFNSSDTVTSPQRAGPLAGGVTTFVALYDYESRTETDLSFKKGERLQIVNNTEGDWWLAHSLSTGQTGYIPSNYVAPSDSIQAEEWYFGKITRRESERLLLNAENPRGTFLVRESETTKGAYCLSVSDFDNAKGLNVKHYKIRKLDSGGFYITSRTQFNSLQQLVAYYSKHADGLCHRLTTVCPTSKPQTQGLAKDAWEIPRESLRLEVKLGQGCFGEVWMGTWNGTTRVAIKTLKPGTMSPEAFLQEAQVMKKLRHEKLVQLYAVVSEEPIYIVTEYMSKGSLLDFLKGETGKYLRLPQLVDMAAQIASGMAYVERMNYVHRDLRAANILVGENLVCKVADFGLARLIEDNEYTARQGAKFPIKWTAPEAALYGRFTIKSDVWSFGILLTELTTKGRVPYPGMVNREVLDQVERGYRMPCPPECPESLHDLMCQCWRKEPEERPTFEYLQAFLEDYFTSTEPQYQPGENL
Protein cereblon/Proto-oncogene tyrosine-protein kinase Src (Homo sapiens), sequence (Q96SW2 whole entry, looked up): as the sequence (Q96SW2 whole entry) above

[26] = target: Protein cereblon/Platelet-derived growth factor receptor beta (Homo sapiens) (UniProt P09619+Q96SW2); experiment: PROTAC activity at CRBN/PDGFRbeta in human K562 cells assessed as PDGFRbeta degrading activity by Western blotting analysis; type: cell-based

Cc1nc(Nc2ncc(C(=O)Nc3c(C)cccc3Cl)s2)cc(N2CCN(CCSc3cccc4c3C(=O)N(C3CCC(=O)NC3=O)C4=O)CC2)n1 (stereo unspecified)
IC50 [1]: 490 pM
DC50 [2]: 180 pM
half-life [3]: 4.23 h
Tmax [4]: 4.8 min
Cmax [5]: 1500 ng/mL
AUC(0-t) [6]: 926 ng·h/mL
MRT last [7]: 2 h
Vd [8]: 5.23 L/kg
Vd [9]: 13 L/kg
clearance [10]: 35.7 mL/min/kg
inhibition [11]: Active
inhibition [12]: Active
inhibition [13]: Active
inhibition [14]: Active
inhibition [15]: Active
inhibition [16]: Active
inhibition [17]: Active
Activity [18]: Active
Activity [19]: Active
Activity [20]: Active
inhibition in vivo at 1 mg/kg [21]: 78.9%
inhibition in vivo at 3 mg/kg [22]: 93.8%
inhibition in vivo at 10 mg/kg [23]: 98.8%
Activity [24]: Non-Toxic
Activity [25]: inactive
Activity [26]: inactive
